{"source": "ChEMBL document CHEMBL4346669", "about": "“Novel nannocystin A analogues as anticancer therapeutics: Synthesis, biological evaluations and structure-activity relationship studies” (Eur J Med Chem, 2019)", "key": {"A549 [1]": {"test_system": "A549", "assay": "Cell cycle arrest in human A549 cells assessed as accumulation at S phase at 90 nM after 24 hrs by propidium iodide/RNase A staining-based flow cytometric analysis (reference value: 12.57%)", "assay_type": "functional"}, "A549 [2]": {"test_system": "A549", "assay": "Induction of apoptosis in human A549 cells assessed as necrotic cells at 60 nM after 6 hrs by Annexin-V FITC/propidium iodide staining based flow cytometric analysis", "assay_type": "functional", "summary_of_the_method": "(§1)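 Time-course: A549 (2×10^5 cells/well, grown overnight) exposed to 60 nM for 6, 12 or 24 h; untreated control. Cells trypsinized, washed in cold PBS, stained 15 min with Annexin V-FITC in binding buffer, then PI, and read by flow cytometry; duplicate experiments.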"}, "A549 [3]": {"test_system": "A549", "assay": "Induction of apoptosis in human A549 cells assessed as late apoptotic cells at 60 nM after 6 hrs by Annexin-V FITC/propidium iodide staining based flow cytometric analysis", "assay_type": "functional", "summary_of_the_method": "as §1"}, "MCF7": {"test_system": "MCF7", "assay": "Antiproliferative activity against human MCF7 cells assessed as reduction in cell viability measured after 72 hrs by MTT assay", "assay_type": "functional, cell-based", "details": "MCF7, 72 h", "summary_of_the_method": "(§2)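 Cells seeded at 5×10^3 per well and cultured overnight, then exposed for 72 h at 37 °C to six concentrations from 10 µM down to 0.0001 µM (from 10 mM DMSO stock diluted in medium; vehicle 1% DMSO in PBS). MTT at 0.5 mg/mL was added for 4 h, formazan dissolved in DMSO, and A570 read. IC50 given as mean ± SD of three independent experiments.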"}, "A549 [4]": {"test_system": "A549", "assay": "Induction of apoptosis in human A549 cells assessed as early apoptotic cells at 90 nM after 12 hrs by Annexin-V FITC/propidium iodide staining based flow cytometric analysis (reference value: 0.32%)", "assay_type": "functional"}, "A549 [5]": {"test_system": "A549", "assay": "Induction of apoptosis in human A549 cells assessed as late apoptotic cells at 60 nM after 24 hrs by Annexin-V FITC/propidium iodide staining based flow cytometric analysis", "assay_type": "functional", "summary_of_the_method": "as §1"}, "A549 [6]": {"test_system": "A549", "assay": "Induction of apoptosis in human A549 cells assessed as necrotic cells at 60 nM after 24 hrs by Annexin-V FITC/propidium iodide staining based flow cytometric analysis", "assay_type": "functional", "summary_of_the_method": "as §1"}, "A549 [7]": {"test_system": "A549", "assay": "Inhibition of colony formation in human A549 cells at 5 nM incubated for 3 days followed by further incubation in drug-free medium and measured after 15 days by crystal violet staining-based inverted microscopic analysis", "assay_type": "functional, cell-based", "summary_of_the_method": "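500 A549 cells/well incubated 24 h, then treated with 5, 10 or 20 nM for 3 days, followed by drug-free medium changed every 3 days. At day 15 after plating, colonies fixed in 95% ethanol 15 min, stained with 0.1% crystal violet, counted (colony = over 100 cells); mean ± SD of three independent experiments.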"}, "A549 [8]": {"test_system": "A549", "assay": "Induction of apoptosis in human A549 cells assessed as necrotic cells at 60 nM after 12 hrs by Annexin-V FITC/propidium iodide staining based flow cytometric analysis (reference value: 1.28%)", "assay_type": "functional"}, "A-375": {"test_system": "A-375", "assay": "Antiproliferative activity against human A375 cells assessed as reduction in cell viability measured after 72 hrs by MTT assay", "assay_type": "functional, cell-based", "details": "A-375, 72 h", "summary_of_the_method": "as §2"}, "A549 [9]": {"test_system": "A549", "assay": "Cell cycle arrest in human A549 cells assessed as accumulation at G1 phase at 60 nM after 24 hrs by propidium iodide/RNase A staining-based flow cytometric analysis (reference value: 57.41%)", "assay_type": "functional"}, "A549 [10]": {"test_system": "A549", "assay": "Induction of apoptosis in human A549 cells assessed as early apoptotic cells at 30 nM after 12 hrs by Annexin-V FITC/propidium iodide staining based flow cytometric analysis (reference value: 0.32%)", "assay_type": "functional"}, "A549 [11]": {"test_system": "A549", "assay": "Induction of apoptosis in human A549 cells assessed as viable cells at 30 nM after 12 hrs by Annexin-V FITC/propidium iodide staining based flow cytometric analysis (reference value: 97.18%)", "assay_type": "functional", "details": "A549, 12 h, read-out: Activity"}, "A549 [12]": {"test_system": "A549", "assay": "Induction of apoptosis in human A549 cells at 60 nM by Annexin-V FITC/propidium iodide staining based flow cytometric analysis", "assay_type": "functional, cell-based", "details": "TDE = time-dependent effect"}, "A549 [13]": {"test_system": "A549", "assay": "Induction of apoptosis in human A549 cells assessed as late apoptotic cells at 60 nM after 12 hrs by Annexin-V FITC/propidium iodide staining based flow cytometric analysis (reference value: 1.22%)", "assay_type": "functional"}, "A549 [14]": {"test_system": "A549", "assay": "Cell cycle arrest in human A549 cells assessed as accumulation at G1 phase at 90 nM after 24 hrs by propidium iodide/RNase A staining-based flow cytometric analysis (reference value: 57.41%)", "assay_type": "functional"}, "A549 [15]": {"test_system": "A549", "assay": "Cell cycle arrest in human A549 cells assessed as accumulation at G2 phase at 90 nM after 24 hrs by propidium iodide/RNase A staining-based flow cytometric analysis (reference value: 30.02%)", "assay_type": "functional"}, "A549 [16]": {"test_system": "A549", "assay": "Cell cycle arrest in human A549 cells assessed as accumulation at S phase at 60 nM after 24 hrs by propidium iodide/RNase A staining-based flow cytometric analysis (reference value: 12.57%)", "assay_type": "functional"}, "A549 [17]": {"test_system": "A549", "assay": "Antiproliferative activity against human A549 cells assessed as reduction in cell viability measured after 72 hrs by MTT assay", "assay_type": "functional, cell-based", "details": "Homo sapiens, A549, 72 h; read-out: IC50", "summary_of_the_method": "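Cells seeded 5×10^3/well, cultured overnight, then exposed to 10, 1, 0.1, 0.01, 0.001 and 0.0001 µM (from 10 mM DMSO stocks diluted in medium; vehicle 1% DMSO PBS) for 72 h at 37 °C. Medium replaced with 0.5 mg/mL MTT for 4 h, formazan dissolved in DMSO, A570 read. IC50 as mean ± SD of three independent experiments.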"}}, "note": "Calls of active or inactive are those of the source. No cut-off for these calls is given here.", "data": [{"smiles": "COc1cc(C[C@H]2NC(=O)[C@H](C(C)C)N(C)C(=O)/C(C)=C/C[C@@H](OC)/C(C)=C/C=C/[C@@H](C)[C@@H](c3ccccc3)OC(=O)[C@H](C(C)C)NC2=O)ccc1O", "values": [{"measurement": "Activity", "setting": "A549 [1]", "result": 4.46, "unit": "%"}, {"measurement": "Activity", "setting": "A549 [2]", "result": 2.3, "unit": "%"}, {"measurement": "Activity", "setting": "A549 [3]", "result": 5.08, "unit": "%"}, {"measurement": "IC50", "setting": "MCF7", "result": 15, "unit": "nM"}, {"measurement": "Activity", "setting": "A549 [4]", "result": 3.55, "unit": "%"}, {"measurement": "Activity", "setting": "A549 [5]", "result": 29.03, "unit": "%"}, {"measurement": "Activity", "setting": "A549 [6]", "result": 13.07, "unit": "%"}, {"measurement": "inhibition", "setting": "A549 [7]", "result": "Active"}, {"measurement": "Activity", "setting": "A549 [8]", "result": 10.19, "unit": "%"}, {"measurement": "IC50", "setting": "A-375", "result": 4.3, "unit": "nM"}, {"measurement": "Activity", "setting": "A549 [9]", "result": 44.44, "unit": "%"}, {"measurement": "Activity", "setting": "A549 [10]", "result": 1.21, "unit": "%"}, {"measurement": "viability at 0.03 µM", "setting": "A549 [11]", "result": 75.3, "unit": "%"}, {"measurement": "Activity", "setting": "A549 [12]", "result": "Tde"}, {"measurement": "Activity", "setting": "A549 [13]", "result": 20.03, "unit": "%"}, {"measurement": "Activity", "setting": "A549 [14]", "result": 37.81, "unit": "%"}, {"measurement": "Activity", "setting": "A549 [15]", "result": 57.73, "unit": "%"}, {"measurement": "Activity", "setting": "A549 [16]", "result": 14.75, "unit": "%"}, {"measurement": "IC50", "setting": "A549 [17]", "result": 20.2, "unit": "nM"}]}]}
